Data on 6 compounds can be found in ChEMBL document CHEMBL1133565 (J Med Chem, 2000).

For assay [1], the target named is T1, Sodium-dependent dopamine transporter (Homo sapiens, UniProt Q01959). Nature of the assay: Inhibition of reuptake of [3H]DA (20 nM) by dopamine transporter. Put shortly: (§1)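 Uptake used whole confluent cells: hSERT in HEK293; hDAT in C6, later HEK293. Cells were washed and scraped in PBS at 25 °C, then preincubated 10 min with drug in Krebs HEPES at 25 °C. [3H]5HT or [3H]DA was added at 20 nM final for 10 min, then filtered on 0.05% polyethylenimine-soaked filters. Six drug concentrations, each in triplicate.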

Assay [2] is described as follows: Effective dose for generalization to 10 mg/kg cocaine in rat (value is standard error of the population of 88 independent determinations). In kind it is functional.
The target in assay [3] is T1, Sodium-dependent dopamine transporter. The assay can be described thus: Binding affinity against cloned human dopamine transporter using 40-80 pM [125I]RTI. Put shortly: (§2)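 Membranes from cells expressing recombinant human transporters: DAT in C6 cells, later HEK293; SERT and NET in HEK293. Cells lysed (2 mM HEPES, 1 mM EDTA), spun at 30000g, resuspended in 0.32 M sucrose, about 15 µg protein. GF/C filtration. Duplicates; IC50 converted to Ki by Cheng-Prusoff.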

Assay [4] shares this target. Nature of the assay: Ratio of dopamine uptake to dopamine binding.
Assay [5] has as its target T2, Sodium-dependent serotonin transporter (Homo sapiens, UniProt P31645). The assay can be described thus: Ratio of serotonin uptake to serotonin binding.
Target sequence in this assay (P31645 whole entry, looked up): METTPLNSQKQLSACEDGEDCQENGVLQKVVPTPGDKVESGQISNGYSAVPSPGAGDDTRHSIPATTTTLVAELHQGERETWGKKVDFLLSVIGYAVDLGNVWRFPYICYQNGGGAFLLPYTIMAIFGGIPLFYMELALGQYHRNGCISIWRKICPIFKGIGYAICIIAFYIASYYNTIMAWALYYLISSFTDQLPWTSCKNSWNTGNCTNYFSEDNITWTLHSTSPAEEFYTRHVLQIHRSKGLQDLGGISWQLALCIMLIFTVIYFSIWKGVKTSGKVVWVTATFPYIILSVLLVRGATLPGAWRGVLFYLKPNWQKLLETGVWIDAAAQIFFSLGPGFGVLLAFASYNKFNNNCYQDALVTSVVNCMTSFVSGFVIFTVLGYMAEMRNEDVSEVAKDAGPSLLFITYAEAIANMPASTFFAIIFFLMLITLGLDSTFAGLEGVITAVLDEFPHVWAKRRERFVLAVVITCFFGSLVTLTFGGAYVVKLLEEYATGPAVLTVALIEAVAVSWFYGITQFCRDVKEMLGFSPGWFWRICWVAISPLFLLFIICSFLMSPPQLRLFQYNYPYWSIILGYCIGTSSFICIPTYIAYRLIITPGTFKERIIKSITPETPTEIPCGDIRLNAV
The target of assay [6] is T2, Sodium-dependent serotonin transporter. The assay can be described thus: Inhibition of reuptake of [3H]5-HT (20 nM) by serotonin transporter. Put shortly:
as §1
Target sequence in this assay (P31645 whole entry): as the sequence (P31645 whole entry, looked up) above

Assay [7] shares this target. Nature of the assay: Binding affinity against cloned serotonin human transporter using 40-80 PM [125I]RTI. Put shortly:
as §2
Target sequence in this assay (P31645 whole entry): as the sequence (P31645 whole entry, looked up) above

Assay [8] deals with T3, Sodium-dependent noradrenaline transporter (Homo sapiens, UniProt P23975). The assay can be described thus: Binding affinity against norepinephrine cloned human transporter using 40-80 pM [125I]RTI.
Target sequence in this assay (P23975 whole entry): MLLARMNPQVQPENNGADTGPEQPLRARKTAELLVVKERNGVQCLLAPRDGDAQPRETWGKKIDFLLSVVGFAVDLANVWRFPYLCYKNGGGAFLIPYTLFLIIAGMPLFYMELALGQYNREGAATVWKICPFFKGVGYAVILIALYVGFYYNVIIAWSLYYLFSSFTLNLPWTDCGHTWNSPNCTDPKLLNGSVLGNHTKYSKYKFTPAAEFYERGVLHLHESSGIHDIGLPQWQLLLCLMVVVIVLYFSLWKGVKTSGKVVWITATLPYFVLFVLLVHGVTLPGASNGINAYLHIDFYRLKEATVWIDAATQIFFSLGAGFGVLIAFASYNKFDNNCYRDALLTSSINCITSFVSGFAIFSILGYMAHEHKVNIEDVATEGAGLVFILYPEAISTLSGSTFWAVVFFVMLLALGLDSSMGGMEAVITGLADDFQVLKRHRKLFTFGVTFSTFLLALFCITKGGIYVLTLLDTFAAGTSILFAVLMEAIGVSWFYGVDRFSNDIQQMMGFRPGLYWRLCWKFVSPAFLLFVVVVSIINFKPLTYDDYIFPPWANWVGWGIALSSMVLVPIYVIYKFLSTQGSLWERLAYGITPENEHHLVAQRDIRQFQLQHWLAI
Assay [9] deals with T3, Sodium-dependent noradrenaline transporter. Nature of the assay: Inhibition of reuptake of [3H]-NE (20 nM) by norepinephrine transporter.
Target sequence in this assay (P23975 whole entry): as above
The target in assay [10] is Monoamine transporters; serotonin & dopamine (Homo sapiens) (UniProt P31645+Q01959). Nature of the assay: Ratio of inhibition of serotonin uptake to inhibition of dopamine uptake. In kind it is protein assay.
The species named for another assay is Mus musculus. Nature of the assay: Effective dose on 8 hr locomotor assay in mice (value is standard error of the population of 72 independent determinations). In kind it is functional. Put shortly:
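Groups of 8 nonhabituated male Swiss-Webster mice (Hsd:ND4, 2-3 months), dosed ip in 0.9% saline vehicle just before testing. Horizontal photobeam breaks counted in 10-min bins for 8 h from 0800 h, one mouse per chamber.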

Assay [11] deals with T3, Sodium-dependent noradrenaline transporter. The assay can be described thus: Ratio of norepinephrine uptake to norepinephrine binding.
Target sequence in this assay (P23975 whole entry, looked up): as the sequence (P23975 whole entry) above

Where only a bound is given, the exact number is not on record here.

Chain of Monoamine transporters; serotonin & dopamine (Homo sapiens) (P31645 whole entry, looked up): as the sequence (P31645 whole entry, looked up) above
Chain of Monoamine transporters; serotonin & dopamine (Homo sapiens) (Q01959 whole entry, looked up): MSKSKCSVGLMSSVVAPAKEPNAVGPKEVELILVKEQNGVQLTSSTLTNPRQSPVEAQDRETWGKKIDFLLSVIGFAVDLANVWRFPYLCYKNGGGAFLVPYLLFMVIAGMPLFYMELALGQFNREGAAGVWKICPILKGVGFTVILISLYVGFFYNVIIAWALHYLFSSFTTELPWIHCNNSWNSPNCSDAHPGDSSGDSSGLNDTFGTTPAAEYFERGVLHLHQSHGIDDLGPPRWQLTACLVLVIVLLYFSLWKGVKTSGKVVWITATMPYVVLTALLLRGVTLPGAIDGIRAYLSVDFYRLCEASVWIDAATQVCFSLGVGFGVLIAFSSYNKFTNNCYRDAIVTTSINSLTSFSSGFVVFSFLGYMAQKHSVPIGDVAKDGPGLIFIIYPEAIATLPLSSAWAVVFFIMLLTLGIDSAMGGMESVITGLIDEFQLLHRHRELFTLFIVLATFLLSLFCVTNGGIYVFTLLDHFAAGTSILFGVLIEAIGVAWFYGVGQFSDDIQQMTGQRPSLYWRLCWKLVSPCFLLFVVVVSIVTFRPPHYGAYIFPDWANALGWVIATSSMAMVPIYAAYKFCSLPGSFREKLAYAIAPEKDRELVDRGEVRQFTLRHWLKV
T1 sequence (Q01959 whole entry): as the sequence (Q01959 whole entry, looked up) above

As to `CC(C)N(C)[C@@H]1C[C@@H](c2ccc(Cl)c(Cl)c2)c2ccccc21`, the half-maximal inhibitory concentration (IC50) in assay [1] stood at 190 nM; in assay [6], 1500 nM; in assay [9], 420 nM. Also, the figures for the ED50 (in [2]; in the assay listed under Mus musculus) were 3.3 mg/kg and 2.9 mg/kg, respectively. Besides, the Ki came out at 180 nM in assay [3], 44 nM in assay [7] and 260 nM in assay [8]. Further, the Ratio was 1.1 in assay [4], 34 in [5] and 7.9 in [10].
For the compound `CCCN[C@@H]1C[C@@H](c2ccc(Cl)c(Cl)c2)c2ccccc21` (relative stereo), the IC50 was found to be 53 nM in assay [1], 480 nM in [6] and 130 nM in [9]. The ED50 in [2] worked out at 2.3 mg/kg; in the assay listed under Mus musculus, 8.1 mg/kg. Further, the Ratio is 2.4 in [11], 0.24 in assay [4], 3.7 in assay [5] and 9.1 in assay [10]. In addition, the figures for the Ki in assay [3], in assay [7] and in assay [8] were 220 nM, 130 nM and 55 nM, respectively.
Consider `CCCN(C)[C@@H]1C[C@@H](c2ccc(Cl)c(Cl)c2)c2ccccc21` (relative stereo), for which the values for the IC50 in [1], in [6] and in [9] were 340 nM, 190 nM and 640 nM, respectively. Also, the ED50 in assay [2] came to 1.5 mg/kg; in the assay filed under Mus musculus it was 1.7 mg/kg. In addition, the Ratio in assay [11] stood at 1.6; in assay [4] it was 1.4; in assay [5], 2.1; in [10] it was 0.56. In addition, the Ki in assay [3] came out at 250 nM; in assay [7], 91 nM; in [8] it was 400 nM.
For `CN(C)[C@@H]1C[C@@H](c2ccc(Cl)c(Cl)c2)c2ccccc21.O=C(O)/C=C\C(=O)O` (relative stereo), the IC50 in [1] was determined as 200 nM; in [6] it was 65 nM; in [9], 34 nM. For the same compound, the ED50 was determined as 1.3 mg/kg in [2] and 2.4 mg/kg in the assay filed under Mus musculus. The Ki in assay [3] worked out at 19 nM; in [7] it was 0.33 nM; in assay [8], 95 nM.
Regarding `COC(=O)[C@H]1[C@@H](OC(=O)c2ccccc2)C[C@@H]2CC[C@H]1N2C` [COCAINE], the ED50 in assay [2] came to 3.61 mg/kg; in the assay listed under Mus musculus, 7.92 mg/kg.
As to `CC(C)(C)N[C@@H]1C[C@@H](c2ccc(Cl)c(Cl)c2)c2ccccc21` (relative stereo), the IC50 in [1] worked out at 370 nM; in [6] it was 3100 nM; in assay [9] it was 310 nM. Besides, the Ratio in assay [11] was found to be 2.1; in assay [4], 2.8; in assay [5], 4.2; in assay [10], 8.4. For the same compound, the values for the Ki in assay [3], in assay [7] and in assay [8] were 130 nM, 740 nM and 150 nM, respectively. This compound also displayed an ED50 in the assay filed under Mus musculus greater than 28 mg/kg.

As usually defined, the IC50 is the concentration at which inhibition is half-maximal. High values mean weaker potency in that assay, low ones greater potency in that assay. In general, ED50 refers to the dose that gives a 50% effect, or the effect in half of the subjects. High values mean weaker potency, low ones greater potency. As a reminder, the Ki is the dissociation constant of the complex between target and ligand, obtained from inhibition or displacement. Read a high Ki as a looser hold on the target.
